According to ChEMBL document CHEMBL1145195 (J Med Chem, 2005):

Experiments:
[1] = molecular target: Prothrombin (Homo sapiens, UniProt P00734); experiment: Binding affinity against human thrombin
[2] = molecular target: T1, Coagulation factor X (Homo sapiens, UniProt P00742); experiment: Binding affinity against human Coagulation factor Xa
Target sequence in this assay (P00742 41-179 limits assumed): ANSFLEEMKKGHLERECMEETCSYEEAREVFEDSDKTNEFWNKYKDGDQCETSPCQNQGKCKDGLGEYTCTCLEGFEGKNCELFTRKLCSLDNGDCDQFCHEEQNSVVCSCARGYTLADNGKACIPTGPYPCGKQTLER
Target sequence in this assay (P00742 235-488 limits assumed): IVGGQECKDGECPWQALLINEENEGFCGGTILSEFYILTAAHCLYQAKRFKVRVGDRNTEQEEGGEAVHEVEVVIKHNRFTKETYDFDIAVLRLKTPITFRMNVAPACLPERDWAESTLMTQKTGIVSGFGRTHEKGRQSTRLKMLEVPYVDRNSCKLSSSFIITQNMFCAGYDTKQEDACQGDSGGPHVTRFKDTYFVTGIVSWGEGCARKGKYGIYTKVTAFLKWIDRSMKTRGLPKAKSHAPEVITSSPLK

[3] = Binding affinity of compound was determined against rabbit plasma protein; assay type: ADME, cell-free, Oryctolagus cuniculus
Procedure, shortened: (§1)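 Human or rabbit plasma protein binding determined by equilibrium dialysis.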

[4] = Half life in dogs upon 0.4 mg/kg intravenous administration; assay type: ADME, organism-based, Canis lupus familiaris; set-up: dose 0.4 mg/kg, route intravenous; details: dog, in vivo
Procedure, shortened: (§2)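 Dogs dosed with the compounds as TFA salts in an N-in-1 (cassette) format, 0.4 mg/kg intravenously and 0.2 mg/kg orally.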

[5] = system: Caco-2; experiment: Apparent permeability in Caco-2 (human carcinoma) cells
[6] = Steady state volume of distribution in dogs upon 0.4 mg/kg intravenous administration; assay type: ADME, organism-based, Canis lupus familiaris; set-up: dose 0.4 mg/kg, route intravenous; details: dog, in vivo, read-out: Vdss; procedure, shortened: as §2
[7] = organism: Oryctolagus cuniculus
[8] = molecular target: Vitamin K-dependent protein C (Homo sapiens, UniProt P04070); experiment: Binding affinity determined against human activated protein C
Procedure, shortened: (§3)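 Absorbance at 405 nm followed for 30 min. Percent activity taken from rates against no-inhibitor controls, then converted to Ki using Km and substrate concentration. Run in duplicate alongside internal standards.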

[9] = molecular target: Coagulation factor XI (Homo sapiens, UniProt P03951); experiment: Binding affinity determined against coagulation factor XI; procedure, shortened: as §3
[10] = Binding affinity against human plasma protein was determined; assay type: ADME, cell-free; procedure, shortened: as §1
[11] = Oral bioavailability of compound was determined in dogs upon 0.2 mg/kg administration; assay type: ADME, organism-based, Canis lupus familiaris; details: dog, in vivo; procedure, shortened: as §2
[12] = molecular target: Urokinase-type plasminogen activator (Homo sapiens, UniProt P00749); experiment: Binding affinity determined against human urokinase
[13] = molecular target: Chymotrypsinogen B (Homo sapiens, UniProt P17538); experiment: Binding affinity determined against human Chymotrypsin; procedure, shortened: as §3
[14] = system: Caco-2; experiment: Apparent cell permeability in Caco-2 cell line; assay type: functional, cell-based; details: Homo sapiens
[15] = molecular target: Serine protease 1 (Homo sapiens, UniProt P07477); experiment: Binding affinity determined against human trypsin
[16] = Activated partial thromboplastin time was determined in human plasma; assay type: functional
Procedure, shortened: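 Pooled human plasma obtained by centrifugation at 2000g for 10 min, kept on ice. Inhibitor taken from a 10 mM DMSO stock, diluted in plasma, held on ice. Five to seven concentrations, each in duplicate. Alexin aPTT reagent added after plasma warmed 1 min at 37 °C. Clotting time compared with control plasma; the concentration doubling aPTT is reported.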

[17] = Steady state volume of distribution in dogs at 0.4 mg/kg intravenous administration; assay type: ADME, organism-based, Canis lupus familiaris; set-up: dose 0.4 mg/kg, route intravenous; details: dog, in vivo, read-out: Vdss
Procedure, shortened: (§4)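 Dog pharmacokinetics with compounds given as TFA salts in an N-in-1 (cassette) format, at 0.4 mg/kg intravenously and 0.2 mg/kg orally.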

[18] = molecular target: T1, Coagulation factor X; experiment: Binding affinity against blood clotting factor X
Target sequence in this assay (P00742 whole entry, looked up): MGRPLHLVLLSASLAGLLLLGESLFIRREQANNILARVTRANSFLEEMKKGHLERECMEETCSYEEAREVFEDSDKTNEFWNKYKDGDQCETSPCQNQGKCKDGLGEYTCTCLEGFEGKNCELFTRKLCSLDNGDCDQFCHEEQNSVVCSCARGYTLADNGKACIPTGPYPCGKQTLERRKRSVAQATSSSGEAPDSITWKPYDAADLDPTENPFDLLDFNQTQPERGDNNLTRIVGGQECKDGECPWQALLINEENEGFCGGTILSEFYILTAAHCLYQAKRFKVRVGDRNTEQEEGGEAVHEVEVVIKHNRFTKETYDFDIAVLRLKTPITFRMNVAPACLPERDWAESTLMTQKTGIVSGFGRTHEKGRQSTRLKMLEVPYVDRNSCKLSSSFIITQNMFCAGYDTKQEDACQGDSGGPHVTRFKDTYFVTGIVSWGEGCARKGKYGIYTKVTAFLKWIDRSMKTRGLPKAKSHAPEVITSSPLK

[19] = Binding affinity of compound was determined against human plasma protein; assay type: ADME, cell-free; procedure, shortened: as §1
[20] = Clearance in dogs at 0.4 mg/kg intravenous administration; assay type: ADME, organism-based, Canis lupus familiaris; set-up: dose 0.4 mg/kg, route intravenous; details: dog, in vivo; procedure, shortened: as §4
[21] = Half life period in dogs at 0.4 mg/kg intravenous administration; assay type: ADME, organism-based, Canis lupus familiaris; set-up: dose 0.4 mg/kg, route intravenous; details: dog, in vivo; procedure, shortened: as §4
[22] = Oral bioavailability of compound was determined in dogs upon administration of 0.2 mg/kg; assay type: ADME, organism-based, Canis lupus familiaris; details: dog, in vivo; procedure, shortened: as §4
[23] = molecular target: T2, Coagulation factor VII (Homo sapiens, UniProt P08709); experiment: Binding affinity against human Coagulation factor VII
T2 sequence (P08709 whole entry): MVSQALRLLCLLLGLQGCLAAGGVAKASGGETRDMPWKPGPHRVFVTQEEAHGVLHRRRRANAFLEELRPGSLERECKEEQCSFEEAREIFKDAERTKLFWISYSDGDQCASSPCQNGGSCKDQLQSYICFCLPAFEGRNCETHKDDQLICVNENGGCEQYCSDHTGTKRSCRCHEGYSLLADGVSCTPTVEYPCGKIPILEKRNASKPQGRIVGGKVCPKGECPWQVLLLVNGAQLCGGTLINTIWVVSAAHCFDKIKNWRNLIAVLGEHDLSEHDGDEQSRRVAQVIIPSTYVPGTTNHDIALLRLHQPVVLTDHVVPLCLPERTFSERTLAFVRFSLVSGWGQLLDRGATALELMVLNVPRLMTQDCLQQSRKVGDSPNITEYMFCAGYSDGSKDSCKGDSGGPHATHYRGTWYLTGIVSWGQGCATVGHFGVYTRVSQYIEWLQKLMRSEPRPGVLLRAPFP

[24] = molecular target: Coagulation factor IX (Homo sapiens, UniProt P00740); experiment: Binding affinity against human Coagulation factor IX
[25] = Oral bioavailability in dogs at 0.2 mg/kg (n=2); assay type: ADME, organism-based, Canis lupus familiaris; details: dog, in vivo; procedure, shortened: as §4

Sequence of Serine protease 1 (P07477 whole entry): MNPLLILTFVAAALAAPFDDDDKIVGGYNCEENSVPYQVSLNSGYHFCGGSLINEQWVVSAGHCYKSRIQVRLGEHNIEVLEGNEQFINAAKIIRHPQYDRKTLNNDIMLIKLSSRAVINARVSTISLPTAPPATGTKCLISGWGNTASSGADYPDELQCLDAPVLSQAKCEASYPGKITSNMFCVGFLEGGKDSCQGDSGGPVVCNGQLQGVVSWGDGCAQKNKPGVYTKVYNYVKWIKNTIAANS
Sequence of Vitamin K-dependent protein C (P04070 43-197 limits assumed): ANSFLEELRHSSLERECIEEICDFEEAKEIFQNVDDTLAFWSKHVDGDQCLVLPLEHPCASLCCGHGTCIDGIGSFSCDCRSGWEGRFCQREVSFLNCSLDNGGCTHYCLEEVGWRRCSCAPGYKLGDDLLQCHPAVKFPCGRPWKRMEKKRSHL
Sequence of Vitamin K-dependent protein C (P04070 212-461 limits assumed): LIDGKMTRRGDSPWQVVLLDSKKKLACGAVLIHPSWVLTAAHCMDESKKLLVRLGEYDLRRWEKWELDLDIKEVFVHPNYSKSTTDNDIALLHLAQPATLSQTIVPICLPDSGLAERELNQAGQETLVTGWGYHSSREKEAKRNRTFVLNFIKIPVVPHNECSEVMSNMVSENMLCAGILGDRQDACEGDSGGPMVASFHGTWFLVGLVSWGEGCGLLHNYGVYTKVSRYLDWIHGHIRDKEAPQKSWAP
Sequence of Chymotrypsinogen B (P17538 34-164 limits assumed, other chains not shown): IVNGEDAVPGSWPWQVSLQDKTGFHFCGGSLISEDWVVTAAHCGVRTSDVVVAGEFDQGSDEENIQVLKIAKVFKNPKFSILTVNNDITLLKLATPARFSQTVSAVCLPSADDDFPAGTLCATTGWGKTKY
Sequence of Chymotrypsinogen B (P17538 167-263 limits assumed, other chains not shown): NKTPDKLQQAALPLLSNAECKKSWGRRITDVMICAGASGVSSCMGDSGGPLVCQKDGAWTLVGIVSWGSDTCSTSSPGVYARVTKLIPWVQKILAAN
Sequence of Coagulation factor IX (P00740 47-191 limits assumed): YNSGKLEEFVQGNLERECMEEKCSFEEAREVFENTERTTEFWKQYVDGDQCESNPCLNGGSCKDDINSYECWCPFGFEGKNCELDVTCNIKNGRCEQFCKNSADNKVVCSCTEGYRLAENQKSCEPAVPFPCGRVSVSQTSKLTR
Sequence of Coagulation factor IX (P00740 227-461 limits assumed): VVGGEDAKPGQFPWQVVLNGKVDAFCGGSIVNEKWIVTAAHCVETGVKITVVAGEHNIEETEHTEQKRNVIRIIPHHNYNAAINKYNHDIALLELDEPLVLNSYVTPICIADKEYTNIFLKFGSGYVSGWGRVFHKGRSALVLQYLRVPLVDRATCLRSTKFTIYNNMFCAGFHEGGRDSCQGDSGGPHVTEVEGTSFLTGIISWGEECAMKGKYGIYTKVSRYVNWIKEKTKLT
Sequence of Coagulation factor XI (P03951 19-387 limits assumed): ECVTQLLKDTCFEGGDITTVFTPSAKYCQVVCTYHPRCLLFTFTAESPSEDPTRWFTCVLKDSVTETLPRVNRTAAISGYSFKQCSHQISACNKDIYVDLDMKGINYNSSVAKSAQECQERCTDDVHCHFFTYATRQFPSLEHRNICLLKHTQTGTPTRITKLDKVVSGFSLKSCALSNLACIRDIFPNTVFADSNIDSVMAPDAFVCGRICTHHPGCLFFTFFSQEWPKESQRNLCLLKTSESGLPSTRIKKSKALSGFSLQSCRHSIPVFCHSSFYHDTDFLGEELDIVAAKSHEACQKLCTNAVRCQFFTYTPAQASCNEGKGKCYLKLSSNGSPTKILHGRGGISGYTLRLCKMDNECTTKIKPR
Sequence of Coagulation factor XI (P03951 388-625 limits assumed): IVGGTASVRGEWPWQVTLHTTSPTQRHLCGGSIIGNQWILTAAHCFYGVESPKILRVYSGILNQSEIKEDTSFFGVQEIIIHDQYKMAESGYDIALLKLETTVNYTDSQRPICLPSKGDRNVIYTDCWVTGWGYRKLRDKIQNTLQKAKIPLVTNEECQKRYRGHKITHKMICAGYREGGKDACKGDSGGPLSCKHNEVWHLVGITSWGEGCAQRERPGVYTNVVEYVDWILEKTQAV

Compound	Ki [1] [nM]	Ki [2] [nM]	Permeability [14] [×10⁻⁶ cm/s]	Ki [15] [nM]	concentration doubling aPTT [16] [µM]	also measured
CN(C)Cc1nccn1-c1ccc(NC(=O)c2cc(C(F)(F)F)nn2-c2ccc3onc(N)c3c2)c(F)c1.Cl [RAZAXABAN HYDROCHLORIDE]	–	–	–	–	–	Binding [3]: 93.4%; half-life [4]: 3.4 h; Permeability [5]: 5.56 ×10⁻⁶ cm/s; Vd [6]: 5.3 L/kg; ID50 [7]: 1.6 µmol/kg/h; Ki [8]: 19700 nM; Ki [9]: > 12000 nM; Binding [10]: 90.5%; bioavailability [11]: 84%
CS(=O)(=O)c1ccccc1-c1ccc(NC(=O)c2cc(C(F)(F)F)nn2-c2cccc(CN)c2)c(F)c1	–	–	–	–	–	Ki [12]: > 17000 nM; ID50 [7]: 1.1 µmol/kg/h; Ki [13]: > 17000 nM
Cn1ccnc1-c1ccc(NC(=O)c2cc(C(F)(F)F)nn2-c2ccc3onc(N)c3c2)c(F)c1	34	0.51	4.69	> 2500	9.4	–
Nc1noc2ccc(-n3nc(C(F)(F)F)cc3C(=O)Nc3ccc(C(=O)N4CCCC4)cc3F)cc12	8000	0.92	24.9	> 5200	13.8	–
Nc1noc2ccc(-n3nc(C(F)(F)F)cc3C(=O)Nc3ccc(N4CCOCC4)cc3F)cc12	20000	6.3	–	> 5200	–	–
CNCc1nccn1-c1ccc(NC(=O)c2cc(C(F)(F)F)nn2-c2ccc3onc(N)c3c2)c(F)c1	1700	0.17	0.2	–	5.9	Vd [17]: 4.6 L/kg; Ki [18]: 0.17 nM; Binding [19]: 85.6%; clearance [20]: 18.3 mL/min/kg; half-life [21]: 3.7 h; bioavailability [22]: 27%
Cc1nccn1-c1ccc(NC(=O)c2cc(C(F)(F)F)nn2-c2ccc3onc(N)c3c2)c(F)c1	–	0.7	7.41	–	24.4	Binding [19]: 98%
CCc1nccn1-c1ccc(NC(=O)c2cc(C(F)(F)F)nn2-c2ccc3onc(N)c3c2)c(F)c1	–	0.73	3.32	–	14.3	Binding [19]: 95%
Nc1noc2ccc(-n3nc(C(F)(F)F)cc3C(=O)Nc3ccc(-n4ccnc4CO)cc3F)cc12	1700	1	0.1	–	–	–
Nc1noc2ccc(-n3nc(C(F)(F)F)cc3C(=O)Nc3ccc(-c4ccncc4S(N)(=O)=O)cc3F)cc12	740	0.1	0.54	> 4200	15.5	–

Second part, led by results:

Ki [1] [nM]	Ki [2] [nM]	Compound	Permeability [14] [×10⁻⁶ cm/s]	Ki [15] [nM]	concentration doubling aPTT [16] [µM]	also measured
3500	3	NCc1nccn1-c1ccc(NC(=O)c2cc(C(F)(F)F)nn2-c2ccc3onc(N)c3c2)c(F)c1	–	–	–	–
–	1.6	CC(C)c1nccn1-c1ccc(NC(=O)c2cc(C(F)(F)F)nn2-c2ccc3onc(N)c3c2)c(F)c1	–	–	–	–
2300	0.16	Nc1noc2ccc(-n3nc(C(F)(F)F)cc3C(=O)Nc3ccc(-c4ccccc4S(N)(=O)=O)cc3F)cc12	< 0.1	> 1600	–	–
200	2.8	COc1cc(-n2ccnc2C)ccc1NC(=O)c1cc(C(F)(F)F)nn1-c1ccc2onc(N)c2c1	–	–	–	–
600	0.37	Nc1noc2ccc(-n3nc(C(F)(F)F)cc3C(=O)Nc3ccc(-n4ccnc4CN4CCCC4)cc3F)cc12	23	–	–	–
–	0.52	Cc1nccn1-c1ccc(NC(=O)c2cc(C(F)(F)F)nn2-c2ccc3onc(N)c3c2)c(C#N)c1	< 0.1	–	–	–
800	1.6	Cc1nccn1-c1ccc(NC(=O)c2cc(C(F)(F)F)nn2-c2ccc3onc(N)c3c2)c(-n2ccnc2C)c1	–	–	–	–
> 21000	7.7	Cc1nccn1-c1ccc(NC(=O)c2cc(C(F)(F)F)nn2-c2ccc3onc(N)c3c2)c(C(N)=O)c1	–	–	–	–
1100	0.6	Cc1nccn1-c1ccc(NC(=O)c2cc(C(F)(F)F)nn2-c2ccc3onc(N)c3c2)cc1	0.82	–	–	–
6300	0.09	CS(=O)(=O)c1ccccc1-c1ccc(NC(=O)c2cc(C(F)(F)F)nn2-c2ccc3onc(N)c3c2)c(F)c1	< 0.1	> 5200	–	Ki [12]: 16000 nM; Ki [8]: 28000 nM; Ki [13]: 2300 nM; Ki [23]: > 15000 nM; Ki [24]: 3500 nM; bioavailability [25]: 2%
